The results in this text go back to ChEMBL document CHEMBL1151419, “Antimicrobial effect of halocidin-derived peptide in a mouse model of Listeria infection” (Antimicrob Agents Chemother, 2007).

For data set [1], the system named is Listeria monocytogenes. The data set is described as follows: Antibacterial activity against Listeria monocytogenes ATCC 19111 in assay tube containing mixture of erythrocyte/Listeria monocytogenes cells assessed as logarithmic reduction in CFU after 30 mins. The format is functional. In short, it runs like this:
(§1)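 Washed mid-log L. monocytogenes (final 1 x 10^5 CFU/ml) was mixed with human blood cells (final 5 x 10^8 cells/ml) and peptide (final 40 µg/ml) in PBS at 37°C. A peptide-free control was included. At 10, 20 and 30 min, aliquots were plated on TSA and colonies counted after overnight growth. Blood cells were counted by hemocytometer under light microscopy.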

The nature of data set [2]: Toxicity against human erythrocytes in assay tube containing mixture of erythrocytes/Listeria monocytogenes cells at 40 ug/ml after 30 mins. To be noted: erythrocyte, 0.5 h. The format is cell-based. In short, it runs like this:
as §1

Data set [3] has as its system Listeria monocytogenes. The data set is described as follows: Antimicrobial activity against Listeria monocytogenes ATCC 19111 after 18 hrs by broth microdilution assay. The format is functional. To be noted: ATCC 19111, 18 h. In short, it runs like this: (§2)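 Bacteria were grown overnight to stationary phase in Mueller-Hinton broth at 37°C and diluted to 2 x 10^5 CFU/ml. Line 3 used MHB plus 150 mM NaCl. Peptide stock (640 µg/ml in 0.01% acetic acid) was twofold serially diluted to 10 µg/ml, and 11 µl was added per 100 µl of cells. Turbidity was read after 18 h at 37°C; MIC was the minimum concentration visibly inhibiting growth.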

In data set [4] the test system is Staphylococcus aureus. Put plainly: Antimicrobial activity against methicillin-resistant Staphylococcus aureus CCARM 3695 after 18 hrs by broth microdilution assay in presence of 150 mM NaCl. Format: functional. To be noted: CCARM 3695, 18 h. In short, it runs like this: (§3)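 Same broth microdilution, but the medium was Mueller-Hinton broth supplemented with 150 mM NaCl. Inoculum 2 x 10^5 CFU/ml final. Peptide twofold series in 0.01% acetic acid (stocks 640 to 10 µg/ml). After 18 h at 37°C, MIC read as the lowest concentration with no visible growth.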

Data set [5] has as its system Staphylococcus aureus. The data set is described as follows: Antimicrobial activity against methicillin-resistant Staphylococcus aureus CCARM 3695 after 18 hrs by broth microdilution assay. Format: functional. To be noted: CCARM 3695, 18 h. The method in brief: (§4)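 Broth microdilution (modified CLSI). Overnight stationary-phase Mueller-Hinton broth cultures diluted to 2 x 10^5 CFU/ml final. Peptide serially twofold diluted in 0.01% acetic acid (stock series 640 down to 10 µg/ml); 11 µl added to 100 µl of bacteria. After 18 h at 37°C, MIC taken as the lowest concentration preventing visible turbidity.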

The subject of data set [6] is Listeria monocytogenes. The data set is described as follows: Antimicrobial activity against Listeria monocytogenes ATCC 19111 after 18 hrs by broth microdilution assay in presence of 150 mM NaCl. The format is functional. To be noted: ATCC 19111, 18 h. The method in brief:
as §2

Data set [7] has as its system Staphylococcus aureus. Put plainly: Antimicrobial activity against methicillin-resistant Staphylococcus aureus CCARM 3695 treated with supernatant containing 2 mg drug incubated for 10 mins with PBS centrifuged for 3 hrs by radial diffusion assay. The format is functional, organism-based. In short, it runs like this: (§5)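 2 mg peptide incubated 10 min at 37°C in 2 ml PBS, either serum-free or with 50% heat-treated normal human serum. Spun 3 h at 295,000 x g, 4°C. Then 5 µl of supernatant tested by radial diffusion against mid-log MRSA (4 x 10^6 CFU/ml underlay, 3 h at 37°C, overlay, overnight); clear zones measured.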

Data set [8] concerns Staphylococcus aureus. The data set is described as follows: Antimicrobial activity against methicillin-resistant Staphylococcus aureus CCARM 3695 treated with supernatant containing 2 mg drug incubated for 10 mins with PBS containing 50 % normal human serum centrifuged for 3 hrs by radial diffusion assay. The format is functional, organism-based. The method in brief: as §5

Data set [9] deals with Enterococcus faecium. The data set is described as follows: Antimicrobial activity against vancomycin-resistant Enterococcus faecium CCARM 5029 after 18 hrs by broth microdilution assay. The format is functional. To be noted: CCARM 5029, 18 h. In short, it runs like this:
as §4

In data set [10] the test system is Enterococcus faecium. Put plainly: Antimicrobial activity against vancomycin-resistant Enterococcus faecium CCARM 5029 after 18 hrs by broth microdilution assay in presence of 150 mM NaCl. Format: functional. To be noted: CCARM 5029, 18 h. The method in brief: as §3
Data set [11] concerns Staphylococcus aureus. Put plainly: Antimicrobial activity against methicillin-resistant Staphylococcus aureus CCARM 3695 treated with sample containing 200 ug/ml drug incubated with PBS containing 50% normal human serum for 10 mins measured after 3 hrs by radial diffusion assay. The format is functional, organism-based. The method in brief: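 Normal human serum from three donors, heat-treated 30 min at 56°C. Peptide at 25–200 µg/ml in PBS with 50% serum, held 10 min at 37°C; 5 µl placed in 3-mm wells. Underlay: 1% agarose, 9 mM phosphate, 1 mM citrate, 0.3 mg/ml TSB, pH 7.4, with 4 x 10^6 CFU/ml mid-log MRSA. After 3 h at 37°C, overlaid (1% agarose, 6% TSB), incubated overnight. Clear zones in units (1 mm = 10 units); triplicate means.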

In brackets after ≈: the same amount, converted by molar mass. Activity calls are given as the source filed them. The rule behind the calls is not given here. Bridge positions count the residues as written; N and C are the ends. Peptide text beside a SMILES is read from it. I, II: the chains in the order shown. A value given as a limit tells only on which side of the number the result lay.

As to H-RRWVRRVRRVWRRVVRVVRRWVRR-OH, the outcome in the data set with Listeria monocytogenes [1] was Active. Further, the Activity result in data set [2] was “Toxic”.
As to `CC(C)C[C@H](NC(=O)CNC(=O)[C@H](Cc1cnc[nH]1)NC(=O)[C@H](Cc1cnc[nH]1)NC(=O)[C@H](CC(C)C)NC(=O)[C@H](CC(C)C)NC(=O)[C@H](C)N)C(=O)N[C@@H](CC(N)=O)C(=O)N[C@@H](CSSC[C@H](NC(=O)[C@H](CC(N)=O)NC(=O)[C@H](CC(C)C)NC(=O)CNC(=O)[C@H](Cc1cnc[nH]1)NC(=O)[C@H](Cc1cnc[nH]1)NC(=O)[C@H](CC(C)C)NC(=O)[C@H](CC(C)C)NC(=O)[C@H](C)NC(=O)[C@H](CC(N)=O)NC(=O)[C@H](CC(C)C)NC(=O)[C@@H](N)Cc1c[nH]c2ccccc12)C(=O)N[C@@H](C)C(=O)N[C@@H](CCCCN)C(=O)NCC(=O)N[C@H](C(=O)N[C@@H](CC(C)C)C(=O)N[C@@H](C)C(=O)O)C(C)C)C(=O)N[C@@H](C)C(=O)N[C@@H](CCCCN)C(=O)NCC(=O)N[C@H](C(=O)N[C@@H](CC(C)C)C(=O)N[C@@H](C)C(=O)O)C(C)C` [HALOCIDIN] (I: H-WLNALLHHGLNCAKGVLA-OH / II: H-ALLHHGLNCAKGVLA-OH; disulfide I:12-II:9), the minimal inhibitory concentration (MIC) in the data set with Listeria monocytogenes [3] was 64 µg/mL (≈ 18.6 µM); in the data set on Staphylococcus aureus [4], 32 µg/mL; with Staphylococcus aureus [5], 16 µg/mL (≈ 4.64 µM); in the data set on Listeria monocytogenes [6], more than 64 µg/mL; in the data set with Enterococcus faecium [9] it was 64 µg/mL (≈ 18.6 µM); with Enterococcus faecium [10], more than 64 µg/mL. Moreover, the result in the data set with Staphylococcus aureus [7] and in the data set with Staphylococcus aureus [8] was Active.
Turning to `CC[C@H](C)[C@H](NC(=O)CN)C(=O)NCC(=O)N[C@@H](C)C(=O)N[C@H](C(=O)N[C@@H](CC(C)C)C(=O)N[C@@H](CCCCN)C(=O)N[C@H](C(=O)N[C@@H](CC(C)C)C(=O)N[C@H](C(=O)N[C@H](C(=O)NCC(=O)N[C@@H](CC(C)C)C(=O)N1CCC[C@H]1C(=O)N[C@@H](C)C(=O)N[C@@H](CC(C)C)C(=O)N[C@H](C(=O)N[C@@H](CO)C(=O)N[C@@H](Cc1c[nH]c2ccccc12)C(=O)N[C@H](C(=O)N[C@@H](CCCCN)C(=O)N[C@@H](CCCNC(=N)N)C(=O)N[C@@H](CCCCN)C(=O)N[C@@H](CCCNC(=N)N)C(=O)N[C@@H](CCC(N)=O)C(=O)N[C@@H](CCC(N)=O)C(N)=O)[C@@H](C)CC)[C@@H](C)CC)[C@@H](C)O)[C@@H](C)O)C(C)C)C(C)C` [MELITTIN], the outcome with Listeria monocytogenes [1] was Active. The Activity entry in data set [2] is recorded as “Toxic”.
`CC(C)C[C@H](NC(=O)CNC(=O)[C@H](Cc1cnc[nH]1)NC(=O)[C@H](Cc1cnc[nH]1)NC(=O)[C@H](CC(C)C)NC(=O)[C@H](CC(C)C)NC(=O)[C@H](C)NC(=O)[C@H](CC(N)=O)NC(=O)[C@H](CC(C)C)NC(=O)[C@H](Cc1c[nH]c2ccccc12)NC(=O)[C@@H](N)CCCCN)C(=O)N[C@@H](CC(N)=O)C(=O)N[C@@H](CSSC[C@H](NC(=O)[C@H](CC(N)=O)NC(=O)[C@H](CC(C)C)NC(=O)CNC(=O)[C@H](Cc1cnc[nH]1)NC(=O)[C@H](Cc1cnc[nH]1)NC(=O)[C@H](CC(C)C)NC(=O)[C@H](CC(C)C)NC(=O)[C@H](C)NC(=O)[C@H](CC(N)=O)NC(=O)[C@H](CC(C)C)NC(=O)[C@H](Cc1c[nH]c2ccccc12)NC(=O)[C@@H](N)CCCCN)C(=O)N[C@@H](C)C(=O)N[C@@H](CCCCN)C(=O)NCC(=O)N[C@H](C(=O)N[C@@H](CC(C)C)C(=O)N[C@@H](C)C(=O)O)C(C)C)C(=O)N[C@@H](C)C(=O)N[C@@H](CCCCN)C(=O)NCC(=O)N[C@H](C(=O)N[C@@H](CC(C)C)C(=O)N[C@@H](C)C(=O)O)C(C)C` (I: H-KWLNALLHHGLNCAKGVLA-OH / II: H-KWLNALLHHGLNCAKGVLA-OH; disulfide I:13-II:13): the MIC in the data set on Listeria monocytogenes [3] is 4 µg/mL (≈ 0.972 µM); in the data set with Staphylococcus aureus [4] it was 8 µg/mL; in the data set on Staphylococcus aureus [5] it was 4 µg/mL (≈ 0.972 µM); in the data set on Listeria monocytogenes [6], 8 µg/mL; against Enterococcus faecium [9], 4 µg/mL (≈ 0.972 µM); with Enterococcus faecium [10], 4 µg/mL. The outcome with Staphylococcus aureus [11] and in the data set with Staphylococcus aureus [8] was inactive.
